SMILES strings stand for the structures.

This series is described as follows: Toxicity liver stage against HepG2, at 10uM. In kind it is cell-based. Further details: test concentration 10 uM, cell line HepG2-A16-CD81EGFP. As to conditions: human, HepG2-A16-CD81EGFP cells; read-out: INHIBITION
The essentials: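 Uninfected HepG2-A16-CD81EGFP cells, 3 × 10^3 per well, 1536-well, plated on prespotted compound at 10 μM final, parasite-free screening media added to match infected plates; puromycin 10 μM positive, DMSO 0.5% negative; run in parallel with 48 h PbLuc assay at 37 °C, 5% CO2; viability by CellTiter-Glo luminescence, normalized to controls.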
For the molecule `O=C(c1cccnc1Oc1ccccc1)N1CCCn2ncnc21`, the cytotoxicity at 10 µM is -13.7%.
The figure for `CC(=O)N1CCC(N2CC[C@H](c3nc4cc(C)ccc4o3)C2)CC1` is 2.84%.
As for `CCN(CC)C[C@H]1CN2CC[C@H]1C[C@@H]2CNC(=O)c1ccco1`, the figure is -2.49%; as for `O=C1CO[C@H]2CN(S(=O)(=O)c3ccccc3)C[C@H]2N1Cc1ccccc1`, -1.69%; as for `COCc1cn(C[C@H]2CC3CCN2C[C@@H]3C(=O)Nc2ccccc2)nn1` (stereo partly specified), -0.522%.
For the molecule `CC(C)NC(=O)C[C@@H]1CCNC[C@@H]1Cc1cc(-c2ccccn2)on1`, the cytotoxicity at 10 µM is -3.15%.
Regarding `CC1=C[C@@H](CNS(C)(=O)=O)[C@H](C(C)C)C[C@H]1CC(=O)NCCN(C)C`, the cytotoxicity at 10 µM was 0.559%.
As for `COc1ccc(NC(=O)Cn2ccc3c(=O)n(C)ccc32)cc1OC`, the figure is -4.34%; as for `CCCNC(=O)c1cn(C(C)(C)C)c2ncccc12`, -0.317%; as for `Cc1cnc(NC2CCc3c(ccc(=O)n3C)C2)nc1` (stereo unspecified), -149%.
As for `CC(=O)N1CCC2(CC1)CN(C(=O)c1cccc3[nH]ccc13)C2`, the figure is -121%.
The figure for `Cc1nnc([C@@H]2CC[C@@H]3[C@@H](CCN3CC3CCOCC3)O2)o1` is 7.64%; for `Cc1noc(C2CCC3(CCN(C(=O)c4ncccn4)CC3)O2)n1` (stereo unspecified) it is 4.09%; for `CCS(=O)(=O)N1CCC2(CC(=O)N(c3cnn(C)c3)C2)C1` (stereo unspecified) it is 6.92%.
`CN1CCN(Cn2nc(-c3cccs3)ccc2=O)CC1`: the cytotoxicity at 10 µM stood at 2.63%.
The figure for `CC[C@H](C)[C@H](NC(=O)c1ccccc1-n1cnnn1)C(=O)OC` is 5.16%.
The figure for `O=C(NCC(O)c1cccs1)c1cccc(Cl)c1` (stereo unspecified) is -17.8%; for `O=C(c1cnn2c1OCCC2)N1CCC2(CC1)OCCO2` it is 7.91%.
As to `Cc1cnc2n(c1=O)CC(C(=O)NC1CC1)CS2` (stereo unspecified), the cytotoxicity at 10 µM was -18.3%.
The figure for `Cc1nc(N2CCN(C(=O)c3ccccc3)CC2)c2c(n1)c(C)nn2C` is 15.7%; for `Cc1nc(C)c(C(=O)N2CCc3nnc(C4CCCN4C)n3CC2)s1` (stereo unspecified) it is -4.34%; for `Nc1nc(SCc2ccc3c(c2)OCO3)ns1` it is -0.681%.
The figure for `CCN(CC)S(=O)(=O)c1cc2c3c(c1)c(C)cc(=O)n3CCC2` is 2.85%; for `Cc1cc(C)nc(N2CCC(c3c(C(N)=O)sc4ccccc34)C2)n1` (stereo unspecified) it is 8.78%; for `O[C@H]1CN(Cc2ccnc(N3CCCC3)n2)CC[C@@]12CCCO2` it is 3.62%.
The figure for `Cc1c[nH]nc1C1CCN(C(=O)C2CCC2)CC1` is 5.33%.
For the molecule `Cc1nccc(C2CN(C(=O)c3cncnc3)C2)n1`, the cytotoxicity at 10 µM is -2.46%.
Take `O=C(c1nsc(Cl)c1Cl)N1CCc2nc3sccc3c(=O)n2CC1`: the cytotoxicity at 10 µM is -20.4%.
On to `CC(=O)N1CCC(Cc2nccnc2-c2c(C)n[nH]c2C)C1` (stereo unspecified), for which the cytotoxicity at 10 µM came to 10.7%.
Turning to `Cc1ncc2c(n1)CCN(Cc1ncc(C(C)(C)C)o1)C2`, the cytotoxicity at 10 µM turned out to be 14%.
As for `COc1ccc(C)cc1C1(CNc2cn[nH]c(=O)c2Cl)CCOCC1`, the figure is -6.65%.
As for `NC1(c2nc(-c3ccccc3)cc(=O)[nH]2)CCCC1`, the figure is 1.47%; as for `Cc1nc(CN(C)C(=O)Nc2cccc(COC(C)C)c2)no1`, 8.45%; as for `O=C(CCn1cccn1)NCCOc1ccc2c(c1)OCO2`, -5.01%.
As for `Clc1cccc(C(CNc2ncccn2)N2CCOCC2)c1` (stereo unspecified), the figure is 4.55%.
For `Cc1nn(C)c(C)c1C(C)NCc1ccsc1` (stereo unspecified), the cytotoxicity at 10 µM came to 5.42%.
Take `N#Cc1ccc(CN2CCCN(C(=O)CCn3cncn3)CC2)cc1`: the cytotoxicity at 10 µM is -12.7%.
The figure for `CN(Cc1cccc(Cl)c1)Cc1nnsc1Cl` is 6.78%; for `CCN1CCC(CNC(=O)Nc2cccnc2OC)CC1` it is -0.523%.
As for `Cc1cc(C(=O)N2CCN(S(C)(=O)=O)[C@@H](C)C2)c(F)cc1F`, the figure is -1.78%; as for `COCCc1noc(CN2CCCC2c2noc(C3CC3)n2)n1` (stereo unspecified), 1.33%.
With `CC1Cc2ccccc2N1Cc1occc1C(=O)O` (stereo unspecified), the cytotoxicity at 10 µM was determined as 0.995%.
As for `CN(Cc1ccco1)C(=O)C1=NN(C)C(=O)CC1`, the figure is -144%; as for `CC(C)SCc1cccc(NC2CCN(C)C2=O)c1` (stereo unspecified), 1.26%; as for `Cc1ccc(S(=O)(=O)N(CC(N)=O)CC(C)C)cc1C`, -14.5%.
The figure for `CS(=O)(=O)N1CCC(CSc2ccccc2)C1` (stereo unspecified) is 1.58%; for `O=C(CCn1cncn1)Nc1ccc(F)cc1OCC1CC1` it is -2.58%; for `COc1cc(OC)cc(C(=O)NCCCNc2ncccn2)c1` it is -11.1%.
The figure for `CCn1nc(C(=O)N2CCCC2c2noc(C3CC3)n2)ccc1=O` (stereo unspecified) is 5.65%.
Regarding `CCN(CC)c1ccc(C(=O)NCC2(C(N)=O)CCOCC2)cn1`, the cytotoxicity at 10 µM stood at 2.99%.
As for `CSc1ncccc1C(=O)NCC(c1ccco1)N(C)C` (stereo unspecified), the figure is 2.57%.
In the case of `CS(=O)(=O)CC1(CNc2c(C#N)cnc3ccc(Cl)cc23)CC1`, the cytotoxicity at 10 µM was 8.62%.
The figure for `CC(=O)N1CCSCC1c1ccc(C)o1` (stereo unspecified) is -0.872%.
As for `CCn1c(CN2CCOC(Cn3cncn3)C2)nc2cc(F)ccc21` (stereo unspecified), the figure is -4.84%; as for `N#Cc1c(F)cccc1NCCCOCC1CCOC1` (stereo unspecified), -2.64%; as for `Cc1ccc(-c2nc(CNc3ccc(C(N)=O)c(C)c3)cs2)o1`, 23.9%.
The figure for `CCCC(NC(=O)c1cc(C)n(C2CC2)c1C)c1nnn[nH]1` (stereo unspecified) is -10.1%; for `O=C(Nc1ccnc(OC2CCOC2)c1)C1CCC1` (stereo unspecified) it is 5.76%; for `Cc1cccc(CN2CCc3onc(CN(C)C)c3C2)n1` it is -4.62%.
As to `CN1CCC(Cc2nc(-c3cnccn3)n(Cc3ccccc3)n2)CC1`, the cytotoxicity at 10 µM amounted to 1.21%.
The figure for `OCc1cn(CC2CCN(C3CCSC3)CC2)nn1` (stereo unspecified) is 0.55%; for `CCN(C)C(=O)[C@H]1C[C@@](CC(C)C)(C(=O)OC)N(C)[C@H]1c1cccnc1` it is 0.779%; for `CN(CC(O)CO)C(=O)c1coc(COc2cccc(F)c2)n1` (stereo unspecified) it is -149%.
As to `COc1ccc2c(C)c(C(=O)NCC3CN(S(C)(=O)=O)CCO3)oc2c1` (stereo unspecified), the cytotoxicity at 10 µM turned out to be 9.52%.
As for `CCNC(=O)[C@@H]1C[C@@H](NC(=O)c2ccc(C#N)cc2)CN1CCCSC`, the figure is -123%.
The figure for `CCN(CCn1cccn1)Cc1nc(-c2ccc(C)o2)oc1C` is -4.7%.
As for `CC(=O)N[C@@H]1CN(Cc2cccs2)C[C@H]1c1ccc(C)o1`, the figure is 6.54%; as for `CCCC(C)C(=O)N1CCC(c2cc(N3CCOCC3)nc(C)n2)CC1` (stereo unspecified), -3.35%.
For `COCCN1CCN(c2ncnc3nc(C)cc(C)c23)CC1`, the cytotoxicity at 10 µM amounted to 2.42%.
As for `NCCn1cc(C(=O)N2CCNC(=O)C2c2cccc(F)c2)nn1` (stereo unspecified), the figure is 3.62%; as for `Cc1ccc(-c2cc(C(=O)N(C)Cc3noc4c3CCCC4)[nH]n2)s1`, -1.03%; as for `CC(C)CN1CC2(CCN(C(=O)c3cn4cccnc4n3)CC2)CC1=O`, -6.84%.
The figure for `CCS(=O)(=O)N1CCC2(CCCN(Cc3cc(OC)ccc3F)C2)C1` (stereo unspecified) is 14.4%; for `Cc1cnn(CCNCc2ccccc2F)c1` it is -9.54%.
As for `CN(CC1COc2ccccc2O1)C(=O)NCCCn1cccn1` (stereo unspecified), the figure is -7.27%; as for `CC(C)c1nn(C)c(N(C)C)c1CNCC(O)c1cccc(F)c1` (stereo unspecified), -1.82%.
Take `Cc1noc(C2CCN(C(=O)CCc3nccs3)CC2)n1`: the cytotoxicity at 10 µM is -5.43%.
The figure for `COc1cc(CNCCc2cnn(C)c2)cc2c1OCCO2` is -4.82%.
As for `Cc1cnn(CC(C)NCc2csc(-c3ccsc3)n2)c1` (stereo unspecified), the figure is -6.79%.
As for `CN1N=C(C(=O)NCc2ccc3c(c2)CCCN3C)CCC1=O`, the figure is -0.602%.
On to `O=C(NCc1cncc2c1CCN(Cc1ccc(F)cc1)C2)C1CC1`, for which the cytotoxicity at 10 µM was -3.26%.
Regarding `CN1CCN(CC2CC2)C(=O)C12CCN(C(=O)CC(F)(F)F)CC2`, the cytotoxicity at 10 µM is 8.75%.
As for `Cn1cc(C(=O)N[C@@H]2CN(CC3CCOCC3)[C@@H]3CCCO[C@@H]32)cn1`, the figure is 6.64%; as for `Cc1ccc(C(=O)N2CCC3(CCN(c4ccsc4)C3=O)C2)cn1` (stereo unspecified), -127%.
The figure for `COC(=O)CN1CC(c2nc(Cc3ccccc3)no2)C1` is -22.9%.
As for `O=C(c1ccccn1)N1CCc2ncc(Cn3cccn3)n2CC1`, the figure is 5.44%; as for `c1cnc(N2CCOC3(CCCN(c4cnccn4)C3)C2)nc1` (stereo unspecified), 10.1%.
Regarding `Cc1cccc(CN2C(=O)C[C@H]3[C@@H]2CCN3CC2CC2)n1`, the cytotoxicity at 10 µM came to 6.59%.
For `Cc1ccc(CN2CCC3(CC2)CN(C(=O)c2cnccn2)CCO3)o1`, the cytotoxicity at 10 µM is -4%.
As for `CO[C@H]1CCN(c2nnc(C)s2)C[C@@H]1Cc1ccccc1`, the figure is 11.8%; as for `CN1[C@H](CN2CCCC2)C[C@@H]2CN(Cc3ccoc3)CC[C@@H]21`, -160%; as for `CN(C)CCOCc1nnc2n1CCN(Cc1ccco1)C2`, 7.55%.
The figure for `O=C(NCc1cccnc1)N1CCc2ncnc(C3CC3)c2CC1` is -144%; for `O[C@H]1CCN(CC2CC2)[C@H]1Cc1ccncc1` it is 0.165%.
As to `CN(C)[C@@H]1COC[C@@H]2CN(Cc3ccc4c(c3)OCO4)C[C@@H]21`, the cytotoxicity at 10 µM amounted to 2.02%.
As for `CC(C)c1ccccc1NC(=O)N1C[C@H]2CC[C@@H](C1)N(C)C2=O`, the figure is -3%.

Values taken from ChEMBL document CHEMBL4513216, “Probing the Open Global Health Chemical Diversity Library for Multistage-Active Starting Points for Next-Generation Antimalarials” (ACS Infect Dis, 2020).
